Assay results reported in the EternaBench riboswitch data.

System: MS2 coat protein
Experiment: apparent Kd, MS2 coat protein; higher = weaker binding; RNA-MaP array; FMN 200 µM where present
Summary of the method: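 Stalled E. coli RNA polymerase transcribed the designs on Illumina sequencing-chip clusters. SNAP-549-labelled MS2 coat protein was titrated from 0.7 or 1.5 nM, doubling to 3 µM, without and then with constant ligand, in 100 mM Tris-HCl pH 7.5, 80 mM KCl, 4 mM MgCl2, BSA, DTT, yeast tRNA and Tween-20. Per-cluster binding curves were fitted to green signal normalised to red-channel RNA signal and control-cluster median Fmax. The apparent Kd is the median of the filtered fits.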

[1] = designed as: OFF switch for flavin mononucleotide, no ligand
[2] = ligand present: flavin mononucleotide, designed as: OFF switch for flavin mononucleotide
[3] = designed as: ON switch for flavin mononucleotide, no ligand
[4] = ligand present: flavin mononucleotide, designed as: ON switch for flavin mononucleotide

| Sequence | apparent Kd [1] | apparent Kd [2] | apparent Kd [3] | apparent Kd [4] |
| --- | --- | --- | --- | --- |
| UGGGUAAAUGUAGGAUAUUUAUAUUAAUAAUAUGGAGAAGGACAUGAGGAUCACCCAUGUACAGGGAAUUACCCAUUUCCUCUC | 940 nM | 877 nM | – | – |
| GGAUGUAAGGAGAAGGGCUACUGGUUGAAACCUGCGGCCUCUGGAACAUGAGGAUCACCCAUGUAGCAGGAUAUCCUUGCGUGA | 129 nM | 46.3 nM | – | – |
| UGACGAGUAGGAUAUUGGACUUGCGACAUGAGGAUCACCCAUGUGACGUCAACGUGGCACCAAGAAGGGCUACGUC | 68.1 nM | 46.9 nM | – | – |
| GACAUGGUCCAGAAGGGCUAUUUAUUUAAGUAUUAUUUAGAACAGCAUAGCAGGAUAUGGCUAACAUGAGGAUCACCCAUGUUC | – | – | 18.8 nM | 11.6 nM |
| AAGAAGUGAGGAUAUGCUGCUCGUCACUUGCGUGAUGAGUAGCAGAAGGCACAUGAGGAUCACCCAUGUGGAAA | 31.3 nM | 43.1 nM | – | – |
| UGUUUUCGAGGAUAUACAUGAGGAUCACCCAUGUGGAUUCACACUGACAGUUCCUUUUGUAGAAGGUGAUAGGC | 124 nM | 170 nM | – | – |
| UAUAUAAUUAAGAGCUGGAACUCAACAUGAGGAUCACCCAUGUAGGAUAUCAGCACGAUAAGUGCUGAGAAGGACUACCAGCUC | 18.2 nM | 20.4 nM | – | – |
| UGUCGGAGCAGAGGAUAUUACAUGAGGAUCACCCAUGUAUGAACUAAUAGCUGGAAACAGCAAUGUAAGAAGGCUGCUCCGACA | 6.27 nM | 17.9 nM | – | – |
| AAAUGCCUGUCGAUGCUCGACAUGAGGAUCACCCAUGUAUAGCAGGAUAUGCAGACCUGACUCGUGCAGAAGGGCUAUACCUAA | 12.6 nM | 64.3 nM | – | – |
| GGAUAGUGUCGUUAUCCGUAGCGAACAUGAGGAUCACCCAUGUAGGAUAUGUUACUAAACUAGUAACAGAAGGGCGUGAGUCUU | 94.2 nM | 108 nM | – | – |
| ACGACGAAAGUCGAACGAUGUAGCAGAAGGACAUGAGGAUCACCCAUGUCAGCUGUAACAGCCAUGUAGGAUAUGCUACAUCGA | 4.35 nM | 5.67 nM | – | – |
| UGCGAACAGGCUAACAUGAGGAUCACCCAUGUGGACUCAUGGUAGGAUAUCGGGAAGGAGGAAACCGAGAAGGGCCGGUGAGCU | – | – | 217 nM | 150 nM |
| AUAUAGCGAGGAUAUACAUGAGGAUCACCCAUGUGGUAGUAGAUACGGUAGGGCUAGUGUAGAAGGUGUUAUGA | 139 nM | 87.9 nM | – | – |
| GUGGUGGGUUGAGGAUAUUGGUUGUUGUUGUCCCACAUGAGGAUCACCCAUGUGGGUUGUGGUUUUGAGAAGGUUGGUUGCUGG | – | – | 18.3 nM | 15.5 nM |
| CAGUCUACAGGAUAUACAUGAGGAUCACCCAUGUAAAUUCACUUUCAGUAGUCUACAUGUAGAAGGGUAGACUG | 21.3 nM | 40.3 nM | – | – |
| GCGGCUAGUGCAGGAUAUCGGCGCGUGUAGCGCCGAGAAGGGCACAUGAGGAUCACCCAUGUGAUCAAUCAAUGCUAAUGCCGC | 7.38 nM | 25.4 nM | – | – |
| UUGGUGGUUUCCCGCGCUAAGAUAGGAGAAGGGUGACUGGACAUGAGGAUCACCCAUGUAUCGGCACAGGAUAUCCACAUUAAU | – | – | 223 nM | 334 nM |
| AUAUGAUAGAUAGGAUAUACAUUGGAUUUAAAAGUAGAAGGAUCAAGUGGGAAUUAUACAUGAGGAUCACCCAUGUUUUUGGAU | – | – | 59 nM | 46.7 nM |
| UAUUCAUACGAAGGAUAUGGUUACAUGAGGAUCACCCAUGUAUGUAUAUUGAUCUAGUUAUUUAACCAGAAGGUCGAAUAUAAA | 35.4 nM | 72.6 nM | – | – |

| Sequence | apparent Kd [1] | apparent Kd [2] | apparent Kd [3] | apparent Kd [4] |
| --- | --- | --- | --- | --- |
| CCGAUUAGCACAGGAUAUGGGAAUUCGUAGUUUCCAGAAGGGUGAGCCAAUACAUGAGGAUCACCCAUGUGCGGUAGGUCGGGA | – | – | 30.5 nM | 80 nM |
| ACAUAGUAAGGAUAUGCUGCUCGUCACUUGCGUGAUGAGUAGCAGAAGGUACAUGAGGAUCACCCAUGUAAAAA | 25.3 nM | 19.1 nM | – | – |
| GCAGAGCUAGGAUAUGCUGGGCUGCAGUAAAAUGGUCACUCACAUGAGGAUCACCCAUGUAGAAGGAGCAGUGU | 26.5 nM | 40 nM | – | – |
| UUGUUGUAUGUAGGAUAUGCAUAUUAUUAUUAUGCAGAAGGACAUGAGGAUCACCCAUGUAUGUUAUUAUUAUAUGUUAUAUAU | 27.6 nM | 35.6 nM | – | – |
| UGCGAACAGGCUAACAUGAGGAUCACCCAUGUGGACUCAUGGUAGGAUAUCGGGAAGGAGGAAACCGAGAAGGGCCGGUGAGCG | – | – | 197 nM | 65 nM |
| AAUAACAGAGGAUAUACUAUUUUAUGUAUUUAUUAUUUUGAACAUGAGGAUCACCCAUGUAGAAGGCUGAAUAA | 22.7 nM | 21.7 nM | – | – |
| UGUUGUAUUACAGGAUAUCUAUUAGUUUAAUUUAGAGAAGGGUAUUCACAUGAGGAUCACCCAUGUAUAUACGAGGAAGUUGUG | – | – | 53 nM | 62.2 nM |
| AGCCUACAUGAGGAUCACCCAUGUCAGGAUAUCUCGCGACGUGUCGGGUUCACGUUGCAGAGAAGGGACUCGGG | 50.7 nM | 67.3 nM | – | – |
| CCAUAAAAGAUCCAAAAUUACAACAUGAGGAUCACCCAUGUGCAGGAUAUCGUGCCAGUGAUGUACGAGAAGGGCAGACUCUGC | 251 nM | 333 nM | – | – |
| GGGUGGCGUAGAGGAUAUGUGGUACAUGAGGAUCACCCAUGUGCAUAUGAUGUUCGUGUGUCAUCAUAGAAGGCUACGUCGCUA | – | – | 132 nM | 62.9 nM |
| AGUAACAGAGGAUAUACUAUUUUAUGUGUUUGUUGUUUUGAACAUGAGGAUCACCCAUGUAGAAGGCUGAAUAA | 23.9 nM | 24.9 nM | – | – |
| AAAUUUAACGAAGGAUAUGCUGACAUGAGGAUCACCCAUGUGUGCUUUGUGUUGCUGAAAUGGGAGCAGAAGGUCGUAUACAUA | – | 128 nM | – | – |
| AUAUGAUAGAUAGGAUAUACAGAUGAAUAAUAAGUAGAAGGAUCAAAUGGGAAUUAUACAUGAGGAUCACCCAUGUUUUUGAAU | – | – | 45 nM | 33.6 nM |
| GUUUCCACAGGAAGGAACACUCGGAGAAGGGCACAUGAGGAUCACCCAUGUGCGGCUCGUCACGUGCAGGAUAUUCGAUAUAGA | 7.2 nM | 17.5 nM | – | – |
| GCCGAUUAAGUGAGGAUAUACCUAUGGAUACAUAGGUAGAAGGCACAUGAGGAUCACCCAUGUUCCUCAACGGC | 15.6 nM | 87.8 nM | – | – |
| UUUUUGUCAGGAUAUGAGUCGUAGAACAAUAGUACUACGUCUCAGAAGGGACAUGAGGAUCACCCAUGUGCCUC | 26 nM | 143 nM | – | – |
| GCAAAGCCUGACAUGAGGAUCACCCAUGUUAGAUUGUUAUGUCAGGAUAUUGUCUAGCAACUAGACAAGAAGGGAUGCUUUGCU | – | – | 369 nM | 27.6 nM |
| UCCUUGUCCUGAGGAUAUCCGUGGUUACCGAAAGGAGAAGGCAGGACAUGAGGAUCACCCAUGUACCCAGAAAACGUGCAGAGU | 125 nM | 381 nM | – | – |
| AAAUUAGGGAGAGGAUAUUGACAUGAGGAUCACCCAUGUAUUUGGGAGUGUUUACUGAAUUCUUACGAGAAGGCUUACGAAAUU | 320 nM | 255 nM | – | – |

| Sequence | apparent Kd [1] | apparent Kd [2] | apparent Kd [3] | apparent Kd [4] |
| --- | --- | --- | --- | --- |
| UGCGCCUGCGAGAAGGCACAGAUCCAGCUCUUGACAUGAGGAUCACCCAUGUGAGGAUAUCGCAGGCGCGAAUUGGGACAAUCU | 12.8 nM | 74.1 nM | – | – |
| UAUAUGUCAGGAUAUCGAUUGGAACGGAAUUCGGUUCUGGUUGAGAAGGGACAUGAGGAUCACCCAUGUUUUUC | 36.2 nM | 222 nM | – | – |
| AAAAAGUGAGGAUAUGCGCUGUCCUGUAGACACGAGCAGUCGUAGAAGGCACAUGAGGAUCACCCAUGUUUAAA | 27.6 nM | 20.2 nM | – | – |
| CGGGUCUGAGGAUAUCCAUCUUCAUACAUGAGGAUCACCCAUGUUUACCCUUGGGUUCCCGGAGAAGGCAGUUUUC | 60.9 nM | 56.4 nM | – | – |
| AGAUGGCGAGGAUAUACAUGAGGAUCACCCAUGUGAAGAUAAAUAGUGAGGAAGAAAAGUAGAAGGCGCUGUCA | 77.5 nM | 447 nM | – | – |
| AGAAGGCUACAGAAGGGACACACACGGUGGGAGUCAGGAUAUGUAGAGAAAACGUUACAUGAGGAUCACCCAUGUAGACCUUCC | – | – | 73.9 nM | 16.8 nM |
| GCCAUCGCAUGAGGAUAUAAAAUUAUAAUUAAAUUAGAAGGCAUGUCAUAAGACAUGAGGAUCACCCAUGUAGUUAAGAUGGCA | – | – | 483 nM | 132 nM |
| GAGUUACAUGAGGAUCACCCAUGUGGUUGUGGAUAAGGAUAUAUGGUAGGAGGAGGAAUGAUAGAAGGUAUUAGGG | – | – | 69 nM | 45.5 nM |
| UCAUACGGUGAGGAUAUCUCCGCUAAAGUGUGUAGAGAAGGCGCUACAUGAGGAUCACCCAUGUUUGUGGGCAG | 402 nM | 149 nM | – | – |
| CUCUUGUCAGGAUAUGCUGCUCGUCACGAAAGUGAUGAGUAGCAGAAGGGACAUGAGGAUCACCCAUGUAAAUA | 53.7 nM | 17.5 nM | – | – |
| CAGAAACAUGAGGAUCACCCAUGUGAGGAUAUGCGUACGUUGUCCGUAGGCGACGUGCGCAGAAGGCACAAAGG | 132 nM | 256 nM | – | – |
| GCAAUAGCAUGAGGAUAUGUUGGAGUUUAGACAGCAGAAGGCAUGUCAUAAGACAUGAGGAUCACCCAUGUAGUUACAAUGGCA | – | – | 22.6 nM | 11.5 nM |
| UUUUUGUGAGGAUAUCAGUAGUAGAACAAUAGUACUACUACUGAGAAGGCACAUGAGGAUCACCCAUGUUCCUC | 58.1 nM | 325 nM | – | – |
| GAGCACUGAUAAUAAUGUAGAAAUACAUGAGGAUCACCCAUGUAGGAUAUCGUCAGGAAUACUGACGAGAAGGACAUACAGUGC | 15.7 nM | 25.5 nM | – | – |
| AUAAAACAUGAGGAUCACCCAUGUCAACAAAGUCGAGGAUAUGGGCAAAUAAAAUAAGAACCAGAAGGCGUAUAAU | – | – | – | 94.3 nM |
| UUUGGUUGUGUAGGAUAUGUGUGGCGGGCUGGCACAGAAGGACAUGAGGAUCACCCAUGUGGUUUGGGUUGGGUGGUUGGCCCG | 943 nM | 771 nM | – | – |
| GUAGAGUCAGGAUAUACAAGAUCGAAAGAUCGAAGAUUUAUACAUGAGGAUCACCCAUGUAGAAGGGACUCUAC | 14.4 nM | 16.9 nM | – | – |
| AAUUGACAUGAGGAUCACCCAUGUCCACCAAACGGAGGAUAUUGGGCGGCAAAACGUUGUUAAGAAGGCCGAAAUU | – | – | 34.1 nM | 88.3 nM |
